Data as given in PMC11865470 (Communications Biology, 2025).

How the values were obtained:
Assay type in all cases: cell-based
mOtop1 R554H = mOtop1 R554H (Mus musculus, UniProt Q80VM9, R554H); test: patch-clamp, mOtop1 mutant; details: Fig 5G, H
mOtop1 E226A = mOtop1 E226A (Mus musculus, UniProt Q80VM9, E226A); test: patch-clamp, mOtop1 mutant; details: 10 μM; pH 5.5
Summary of the method: (§1)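 Alanine-substituted mOtop1 mutants were co-transfected (2.5 μg channel plus 0.5 μg EGFP plasmid, Lipofectamine 2000) into PAC-knockout HEK293T cells. Whole-cell recording 16–24 h after seeding on PLL coverslips. Pipette (mM): 120 Cs-aspartate, 15 CsCl, 2 Mg-ATP, 5 EGTA, 2.4 CaCl2, 10 HEPES, pH 7.3. Bath (mM): 160 NMDG-Cl, 2 CaCl2, 10 MES, pH 5.5, with 10 μM test compound. Response compared with wild-type mOtop1.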

mOtop1 R554C = mOtop1 R554C (Mus musculus, UniProt Q80VM9, R554C); test: patch-clamp, mOtop1 mutant; details: Fig 5G, H
mOtop1 R554N = mOtop1 R554N (Mus musculus, UniProt Q80VM9, R554N); test: patch-clamp, mOtop1 mutant; details: Fig 5G, H
mOtop1 R554K = mOtop1 R554K (Mus musculus, UniProt Q80VM9, R554K); test: patch-clamp, mOtop1 mutant; details: Fig 5G, H
mOtop1 H246A = mOtop1 H246A (Mus musculus, UniProt Q80VM9, H246A); test: patch-clamp, mOtop1 mutant; details: 10 μM; pH 5.5
Summary of the method: as §1

mOtop1 D244A = mOtop1 D244A (Mus musculus, UniProt Q80VM9, D244A); test: patch-clamp, mOtop1 mutant; details: 10 μM; pH 5.5
Summary of the method: as §1

mOtop1 I239A = mOtop1 I239A (Mus musculus, UniProt Q80VM9, I239A); test: patch-clamp, mOtop1 mutant; details: 10 μM; pH 5.5
Summary of the method: as §1

[1] = target: T1, mouse Otop1 (mOtop1) channels (Mus musculus, UniProt Q80VM9); test: activation time constant; details: 10 μM; before or concurrently with pH 5.5 stimulus
T1 sequence (Q80VM9 1-600): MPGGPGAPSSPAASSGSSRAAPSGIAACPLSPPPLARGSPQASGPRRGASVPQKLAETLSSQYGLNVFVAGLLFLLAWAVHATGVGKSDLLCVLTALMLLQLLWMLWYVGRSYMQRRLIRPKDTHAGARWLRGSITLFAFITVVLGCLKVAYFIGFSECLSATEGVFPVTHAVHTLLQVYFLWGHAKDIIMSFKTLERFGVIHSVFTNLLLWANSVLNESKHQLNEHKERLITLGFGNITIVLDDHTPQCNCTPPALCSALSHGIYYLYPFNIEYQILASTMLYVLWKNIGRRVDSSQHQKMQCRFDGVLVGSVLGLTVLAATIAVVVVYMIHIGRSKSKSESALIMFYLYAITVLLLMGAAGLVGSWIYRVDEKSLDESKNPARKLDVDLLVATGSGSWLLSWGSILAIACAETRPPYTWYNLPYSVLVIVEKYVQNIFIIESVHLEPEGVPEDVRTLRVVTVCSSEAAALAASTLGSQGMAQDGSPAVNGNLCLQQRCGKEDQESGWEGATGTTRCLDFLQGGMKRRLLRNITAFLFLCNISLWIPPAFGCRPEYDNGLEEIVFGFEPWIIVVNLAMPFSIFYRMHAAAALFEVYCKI

mOtop1 R554E = mOtop1 R554E (Mus musculus, UniProt Q80VM9, R554E); test: patch-clamp, mOtop1 mutant; details: Fig 5G, H
mOtop1 I241A = mOtop1 I241A (Mus musculus, UniProt Q80VM9, I241A); test: patch-clamp, mOtop1 mutant; details: 10 μM; pH 5.5
Summary of the method: as §1

NaV1.7 = NaV1.7 (Homo sapiens, UniProt Q15858); test: whole-cell patch-clamp, off-target channel, 10 μM compound
Summary of the method: (§2)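 NaV channels, transiently transfected HEK293T cells, whole-cell, 16–24 h after seeding. Pipette (mM): 140 CsF, 1 EGTA, 10 NaCl, 10 HEPES, pH 7.4. Bath (mM): 140 NaCl, 5 KCl, 2 CaCl2, 1 MgCl2, 10 glucose, 10 HEPES, pH 7.4. Bath with 0.1% DMSO applied before 10 μM test compound. Inhibition ratios compared by unpaired t-test, n = 5.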

mOtop1 R554Q = mOtop1 R554Q (Mus musculus, UniProt Q80VM9, R554Q); test: patch-clamp, mOtop1 mutant; details: Fig 5G, H
mOtop1 T240A = mOtop1 T240A (Mus musculus, UniProt Q80VM9, T240A); test: patch-clamp, mOtop1 mutant; details: 10 μM; pH 5.5
Summary of the method: as §1

mOtop1 T233A = mOtop1 T233A (Mus musculus, UniProt Q80VM9, T233A); test: patch-clamp, mOtop1 mutant; details: 10 μM; pH 5.5
Summary of the method: as §1

mOtop1 D245A = mOtop1 D245A (Mus musculus, UniProt Q80VM9, D245A); test: patch-clamp, mOtop1 mutant; details: 10 μM; pH 5.5
Summary of the method: as §1

[2] = target: T1, mouse Otop1 (mOtop1) channels; test: whole-cell patch-clamp, peak currents: current density and "on-cell" analysis; details: for effect on mOtop1 current density: 10 μM
[3] = target: T1, mouse Otop1 (mOtop1) channels; details: 10 μM MFaN; pH 5.5
[4] = target: T1, mouse Otop1 (mOtop1) channels; test: reversal potential; details: 10 μM; pH 5.5; bath NMDG+, Na+, K+ or Cs+
NaV1.5 = NaV1.5 (Homo sapiens, UniProt Q14524); test: whole-cell patch-clamp, off-target channel, 10 μM compound
Summary of the method: as §2

mOtop1 E229A = mOtop1 E229A (Mus musculus, UniProt Q80VM9, E229A); test: patch-clamp, mOtop1 mutant; details: 10 μM; pH 5.5
Summary of the method: as §1

Otop1 channels = Otop1 channels (Mus musculus, UniProt Q80VM9); test: patch-clamp, pH 8.5-evoked Otop1 currents with preincubated HIMOP; details: 10 μM, preincubated at pH 7.4 for 2 min; 0 mV
Summary of the method: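 Mouse Otop1 was expressed with EGFP in PAC-knockout HEK293T cells and whole-cell recorded with Cs-aspartate pipette solution (pH 7.3). Test compound was preincubated with cells at pH 7.4 (NMDG-Cl bath, 10 mM HEPES) for 2 min, then pH 8.5 stimulus applied (NMDG-Cl bath, 10 mM Tris).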

Sequence of NaV1.7 (Q15858 whole entry): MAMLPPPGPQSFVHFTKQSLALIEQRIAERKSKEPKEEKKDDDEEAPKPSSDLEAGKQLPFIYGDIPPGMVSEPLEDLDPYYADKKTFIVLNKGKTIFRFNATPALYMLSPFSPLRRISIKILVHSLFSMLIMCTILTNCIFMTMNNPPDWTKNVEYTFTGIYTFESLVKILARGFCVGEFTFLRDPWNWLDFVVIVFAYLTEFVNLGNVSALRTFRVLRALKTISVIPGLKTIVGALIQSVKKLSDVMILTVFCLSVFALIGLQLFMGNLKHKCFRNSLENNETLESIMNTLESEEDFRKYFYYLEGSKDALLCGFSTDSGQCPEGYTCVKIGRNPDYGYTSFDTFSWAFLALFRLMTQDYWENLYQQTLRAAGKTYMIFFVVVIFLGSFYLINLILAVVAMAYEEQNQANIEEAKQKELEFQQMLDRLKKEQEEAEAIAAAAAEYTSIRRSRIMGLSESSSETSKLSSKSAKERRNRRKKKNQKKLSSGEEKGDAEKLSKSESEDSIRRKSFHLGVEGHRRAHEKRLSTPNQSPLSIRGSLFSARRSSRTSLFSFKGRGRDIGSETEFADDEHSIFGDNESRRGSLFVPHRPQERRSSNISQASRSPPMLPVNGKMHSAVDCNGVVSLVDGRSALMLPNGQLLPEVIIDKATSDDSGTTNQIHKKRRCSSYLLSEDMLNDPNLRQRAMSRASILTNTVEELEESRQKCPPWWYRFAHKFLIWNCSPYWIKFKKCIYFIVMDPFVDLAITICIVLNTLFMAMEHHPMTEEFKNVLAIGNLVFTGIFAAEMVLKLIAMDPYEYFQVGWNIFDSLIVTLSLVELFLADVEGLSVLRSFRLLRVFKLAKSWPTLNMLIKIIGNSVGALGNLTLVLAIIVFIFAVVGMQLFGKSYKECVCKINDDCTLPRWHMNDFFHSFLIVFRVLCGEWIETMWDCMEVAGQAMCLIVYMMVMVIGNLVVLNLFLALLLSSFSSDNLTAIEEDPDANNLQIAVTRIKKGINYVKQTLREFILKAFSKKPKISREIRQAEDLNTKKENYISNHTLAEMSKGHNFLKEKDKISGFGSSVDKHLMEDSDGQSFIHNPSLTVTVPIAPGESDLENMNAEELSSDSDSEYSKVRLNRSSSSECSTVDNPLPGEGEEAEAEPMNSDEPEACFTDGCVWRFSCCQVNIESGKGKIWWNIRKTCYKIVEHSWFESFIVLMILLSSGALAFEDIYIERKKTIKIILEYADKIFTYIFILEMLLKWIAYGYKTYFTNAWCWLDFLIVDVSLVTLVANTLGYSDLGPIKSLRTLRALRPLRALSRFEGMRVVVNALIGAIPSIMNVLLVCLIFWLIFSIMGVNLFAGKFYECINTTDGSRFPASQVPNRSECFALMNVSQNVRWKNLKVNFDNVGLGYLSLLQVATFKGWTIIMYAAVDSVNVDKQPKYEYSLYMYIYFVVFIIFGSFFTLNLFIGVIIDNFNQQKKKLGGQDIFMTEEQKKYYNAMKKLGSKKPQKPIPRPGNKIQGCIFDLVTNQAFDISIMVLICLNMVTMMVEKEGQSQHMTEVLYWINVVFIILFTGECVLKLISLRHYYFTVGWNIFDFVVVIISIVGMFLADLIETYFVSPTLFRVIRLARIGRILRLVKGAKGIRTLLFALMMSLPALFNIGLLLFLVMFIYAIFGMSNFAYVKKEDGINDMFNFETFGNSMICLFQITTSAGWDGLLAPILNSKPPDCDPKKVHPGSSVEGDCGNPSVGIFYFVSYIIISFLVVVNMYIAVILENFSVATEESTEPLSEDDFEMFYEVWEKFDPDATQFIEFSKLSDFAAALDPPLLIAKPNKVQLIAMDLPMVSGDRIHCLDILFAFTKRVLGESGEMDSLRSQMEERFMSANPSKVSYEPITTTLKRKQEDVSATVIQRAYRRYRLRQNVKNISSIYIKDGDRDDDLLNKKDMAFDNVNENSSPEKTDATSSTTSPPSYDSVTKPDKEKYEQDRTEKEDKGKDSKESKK
Sequence of NaV1.5 (Q14524 whole entry): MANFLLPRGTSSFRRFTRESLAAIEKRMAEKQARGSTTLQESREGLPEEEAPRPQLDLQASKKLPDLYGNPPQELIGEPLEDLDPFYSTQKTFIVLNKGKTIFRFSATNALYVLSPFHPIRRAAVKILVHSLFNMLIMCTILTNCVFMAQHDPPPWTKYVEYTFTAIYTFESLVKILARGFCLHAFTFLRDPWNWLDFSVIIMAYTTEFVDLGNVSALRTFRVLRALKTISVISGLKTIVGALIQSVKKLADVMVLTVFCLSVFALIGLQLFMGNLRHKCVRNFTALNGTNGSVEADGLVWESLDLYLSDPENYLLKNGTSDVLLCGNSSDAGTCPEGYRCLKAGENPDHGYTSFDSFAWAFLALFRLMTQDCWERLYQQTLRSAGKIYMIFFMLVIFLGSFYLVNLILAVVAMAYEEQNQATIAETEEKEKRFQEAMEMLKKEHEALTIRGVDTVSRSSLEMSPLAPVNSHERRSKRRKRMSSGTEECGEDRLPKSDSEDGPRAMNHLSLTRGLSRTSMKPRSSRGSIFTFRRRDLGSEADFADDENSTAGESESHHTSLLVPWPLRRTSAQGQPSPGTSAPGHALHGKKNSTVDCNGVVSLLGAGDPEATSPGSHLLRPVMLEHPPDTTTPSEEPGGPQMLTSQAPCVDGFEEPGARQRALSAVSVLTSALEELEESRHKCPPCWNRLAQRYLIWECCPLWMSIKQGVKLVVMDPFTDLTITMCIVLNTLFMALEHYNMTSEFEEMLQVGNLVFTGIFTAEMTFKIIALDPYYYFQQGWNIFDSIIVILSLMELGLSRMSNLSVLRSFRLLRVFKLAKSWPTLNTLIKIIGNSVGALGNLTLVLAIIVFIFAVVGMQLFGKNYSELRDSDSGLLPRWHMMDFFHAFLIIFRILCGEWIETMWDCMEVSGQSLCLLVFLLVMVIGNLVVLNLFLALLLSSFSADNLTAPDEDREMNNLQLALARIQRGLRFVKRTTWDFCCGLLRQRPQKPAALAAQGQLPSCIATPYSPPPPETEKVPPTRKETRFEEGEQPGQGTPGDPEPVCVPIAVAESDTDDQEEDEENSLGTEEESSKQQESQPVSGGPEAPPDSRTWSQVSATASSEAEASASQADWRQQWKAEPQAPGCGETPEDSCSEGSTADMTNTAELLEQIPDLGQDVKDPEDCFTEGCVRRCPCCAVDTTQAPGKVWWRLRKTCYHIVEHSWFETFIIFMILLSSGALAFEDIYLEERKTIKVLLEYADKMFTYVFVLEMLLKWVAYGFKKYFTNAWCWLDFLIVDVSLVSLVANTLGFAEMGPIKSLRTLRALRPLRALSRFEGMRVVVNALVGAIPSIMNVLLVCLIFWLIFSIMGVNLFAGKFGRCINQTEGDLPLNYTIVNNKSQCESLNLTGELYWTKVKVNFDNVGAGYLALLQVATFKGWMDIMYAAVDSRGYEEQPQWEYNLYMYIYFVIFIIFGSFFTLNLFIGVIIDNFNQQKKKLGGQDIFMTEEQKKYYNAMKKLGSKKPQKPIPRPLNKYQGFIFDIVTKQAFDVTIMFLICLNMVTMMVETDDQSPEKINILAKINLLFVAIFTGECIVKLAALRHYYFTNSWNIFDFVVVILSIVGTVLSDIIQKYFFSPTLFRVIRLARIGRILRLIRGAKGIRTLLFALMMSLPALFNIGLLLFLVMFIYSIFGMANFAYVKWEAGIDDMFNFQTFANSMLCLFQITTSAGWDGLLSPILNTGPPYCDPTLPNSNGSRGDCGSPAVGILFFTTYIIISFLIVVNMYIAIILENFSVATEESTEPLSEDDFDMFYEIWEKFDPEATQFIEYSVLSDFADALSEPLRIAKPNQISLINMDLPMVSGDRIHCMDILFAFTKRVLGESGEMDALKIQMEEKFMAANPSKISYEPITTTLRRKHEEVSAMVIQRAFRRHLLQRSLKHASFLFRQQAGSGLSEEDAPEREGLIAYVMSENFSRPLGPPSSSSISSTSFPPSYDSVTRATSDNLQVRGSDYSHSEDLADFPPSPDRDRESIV
Sequence of mOtop1 R554Q (Q80VM9 whole entry R554Q): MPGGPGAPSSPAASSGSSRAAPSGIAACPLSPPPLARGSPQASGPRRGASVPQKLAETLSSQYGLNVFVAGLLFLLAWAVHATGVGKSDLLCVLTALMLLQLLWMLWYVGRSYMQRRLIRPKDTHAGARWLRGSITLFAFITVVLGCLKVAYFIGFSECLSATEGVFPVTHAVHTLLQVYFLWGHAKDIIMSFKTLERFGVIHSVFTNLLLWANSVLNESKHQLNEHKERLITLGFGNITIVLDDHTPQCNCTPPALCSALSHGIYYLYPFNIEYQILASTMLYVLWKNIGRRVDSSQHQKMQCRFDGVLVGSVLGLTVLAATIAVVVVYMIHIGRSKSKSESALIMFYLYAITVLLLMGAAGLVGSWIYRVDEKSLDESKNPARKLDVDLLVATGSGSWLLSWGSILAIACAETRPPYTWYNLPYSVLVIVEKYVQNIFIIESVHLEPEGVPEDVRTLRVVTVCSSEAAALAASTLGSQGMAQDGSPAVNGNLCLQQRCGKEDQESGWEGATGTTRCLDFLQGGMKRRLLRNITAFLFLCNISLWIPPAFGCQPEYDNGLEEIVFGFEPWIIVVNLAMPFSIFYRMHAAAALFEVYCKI

## Cc1ccc(C(=O)Nc2ccc3ccccc3c2)o1 [MFaN, 5-methyl-N-2-naphthyl-2-furamide]
mOtop1 R554H
  effect of mutation on MFaN's potentiation effect vs WT mOtop1: reduced
mOtop1 E226A
  response of mutant to MFaN compared to wild-type mOtop1: markedly reduced
mOtop1 R554C
  effect of mutation on MFaN's potentiation effect vs WT mOtop1: eliminated
mOtop1 R554N
  effect of mutation on MFaN's potentiation effect vs WT mOtop1: eliminated
mOtop1 R554K
  effect of mutation on MFaN's potentiation effect vs WT mOtop1: did not affect
mOtop1 H246A
  response of mutant to MFaN compared to wild-type mOtop1: significantly enhanced
mOtop1 D244A
  response of mutant to MFaN compared to wild-type mOtop1: markedly reduced
mOtop1 I239A
  response of mutant to MFaN compared to wild-type mOtop1: markedly reduced
[1]
  effect on the activation rate of mOtop1 channels: had no effect
mOtop1 R554E
  effect of mutation on MFaN's potentiation effect vs WT mOtop1: eliminated
mOtop1 I241A
  response of mutant to MFaN compared to wild-type mOtop1: markedly reduced
NaV1.7; vs 0.1% DMSO
  sensitivity of channel to compound: completely resistant
mOtop1 R554Q
  effect of mutation on MFaN's potentiation effect vs WT mOtop1: eliminated
mOtop1 T240A
  response of mutant to MFaN compared to wild-type mOtop1: markedly reduced
mOtop1 T233A
  response of mutant to MFaN compared to wild-type mOtop1: markedly reduced
mOtop1 D245A
  response of mutant to MFaN compared to wild-type mOtop1: significantly enhanced
[2]
  EC50: 9.2 ± 0.6 µM
[2]; pH 5.5, Fig 4A
  effect on mOtop1 current density: significantly increased
[2]; pHs ranging from 4.5 to 6.0
  effect on mOtop1 current density: significantly increased
[3]
  effect on inhibition of mOtop1 by Zn2+: without affecting
[4]
  effect on Vrev of the mOtop1 channel: did not change
NaV1.5
  inhibition ratio: 14.8%
mOtop1 E229A
  response of mutant to MFaN compared to wild-type mOtop1: significantly enhanced

## CC(C)c1noc2ncc(C(=O)c3ccccc3O)cc12 [HIMOP, (2-hydroxyphenyl)-(3-propan-2-yl-5-isoxazolo[5,4-b]pyridinyl)methanone]
Otop1 channels
  effect on pH 8.5-evoked Otop1 currents: significantly enhanced
NaV1.7
  inhibition ratio: 11.3%
NaV1.5
  inhibition ratio: 8.9%
